Screens (PubChem)
An excerpt weighted towards active compounds, which were near 2.6% of everything screened.
CHT allo act: allosteric activators of human choline transporter CHT | Q9GZV3 | CHT-expressing cells, membrane potential dye, choline EC20; stronger effect = higher value; LV-AA mutant CHT in HEK293 cells | B-score at 10 µM | 0.49% of 310,000 active;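 active means initial fluorescence not abnormally high and integrated response B-score, plate-corrected, over 3 SD above library mean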
KCC2 mod: KCC2 (human) Cl- transport modulation; B-score of Tl+ flux slope (higher = more flux/activation; lower = inhibition) at 10 µM; Q9H2X9; KCC2 cells, thallium flux FluoZin-2 fluorescence; 2.2% of 190,000 active; AID 1456;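 active means thallium flux slope and its plate-corrected score both differing from the plate sample mean at a set confidence after two filtering rounds, in either direction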;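 further: slope of fluorescence scaled to starting intensity during 10 to 20 s after thallium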
Rad51 HR inh: Rad51 (human) homologous recombination inhibition; hRad51 DNA strand exchange, fluorescence dequenching; inhibition, % at 10 µM; Q06609; 0.085% of 200,000 active;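 active means inhibition above 40% at the single screening dose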;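 further: 0% = DMSO control wells and 100% = blanks with heterologous ssDNA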
Target sequence (Q06609 whole entry, looked up): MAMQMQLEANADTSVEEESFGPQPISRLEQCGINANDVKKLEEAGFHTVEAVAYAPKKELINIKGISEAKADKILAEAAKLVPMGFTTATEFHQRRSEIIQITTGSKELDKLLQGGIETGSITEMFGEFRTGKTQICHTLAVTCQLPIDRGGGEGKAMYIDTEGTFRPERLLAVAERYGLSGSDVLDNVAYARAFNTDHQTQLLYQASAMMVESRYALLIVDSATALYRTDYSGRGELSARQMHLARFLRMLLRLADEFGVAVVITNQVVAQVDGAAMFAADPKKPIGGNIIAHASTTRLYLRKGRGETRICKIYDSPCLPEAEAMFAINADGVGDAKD
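material = hRad51 filaments on single-stranded DNA | timing = filaments 15 min 37 °C, then compound 30 min | signal = FRET fluorescence dequenching, excitation 485 nm, emission 520 nm | benchmarks = control wells and blank wells on each plate | evaluation = percent inhibition relative to plate controls and blanks | compound = 10 µM final, single point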
CHT block: human CHT choline transport inhibition. 0.86% of 310,000 active. Q9GZV3. B-score at 10 µM. CHT-expressing cells, membrane potential dye, choline response; stronger effect = lower value;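 active means B-score over 3 SD under the library average, and starting fluorescence ratio not unusually high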;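 further: choline stimulus applied at its EC90 after an EC20 pre-addition; B-score computed on integrated fluorescence ratio after choline addition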
KCC2 secondary: KCC2 (human) modulation, secondary assay. normalised thallium flux (F/F0 slope) at 10 µM. HEK293-KCC2, thallium flux, FluoZin2 fluorescence; stronger effect = higher value. 15% of 3,700 active. shares compounds with KCC2 mod;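 active means thallium flux slope above the same plate's solvent-only control mean plus 3 SD; inconclusive means the two replicate wells disagree; inactive means no significant difference from solvent-only control wells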
KCC2 bumet counter: thallium flux despite bumetanide block in KCC2 cells, secondary assay 3 | normalized thallium flux at 10 µM | HEK293-KCC2 + bumetanide/ouabain, thallium flux FluoZin2; stronger effect = higher value | 49% of 3,700 active | shares compounds with KCC2 mod | AID 1714;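 active means thallium entry rate above the same plate's blocked-transporter control wells by more than 3 SD; inconclusive means the two repeat wells disagree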;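 further: raw slope of fluorescence over initial fluorescence between 10 and 20 s after thallium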
KCC2 sec2: KCC2 (human) modulation, second secondary assay. shares compounds with KCC2 mod. HEK293-KCC2, thallium flux FluoZin2 fluorescence; actives lie on both sides; F/F0 rise rate, 10–20 s post-thallium. normalized thallium flux at 10 µM. 23% of 3,700 active;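 active means thallium flux slope more than 3 SD above or below the plate's solvent-only control mean, mostly below; inconclusive means the two repeat wells disagreed; inactive means no significant shift from solvent-only controls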;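 further: raw slope with 0.1% DMSO as baseline and bumetanide as block control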
HEK counter1: parental HEK flux effect, counter-screen | shares compounds with KCC2 mod | HEK293 parental cells, thallium flux FluoZin2, ouabain; baseline-ratio fluorescence slope, 10–20 s after thallium | thallium flux rate (normalised fluorescence) at 10 µM | 46% of 3,700 active | AID 1716;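 active means thallium flux rate significantly above the same plate's solvent-only control wells, beyond their mean plus 3 SD; inconclusive means the two replicate wells gave conflicting results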
KCC2 ouabain: modulates human KCC2 on retest with ouabain; shares compounds with KCC2 mod; HEK293-KCC2, thallium flux FluoZin2 fluorescence; bidirectional: low = inhibitor, high = activator; raw Tl+ flux slope (below DMSO = inhibition, above = activation) at 10 µM; 48% of 3,700 active;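 active means thallium flux slope beyond 3 SD from same-plate DMSO control mean in most replicates, usually higher, sometimes lower; inconclusive means repeat tests gave conflicting results; inactive means no significant difference from controls in most replicates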;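 further: slope of initial-normalized fluorescence between seconds 10 and 20 after thallium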
HEK293 Tl flux2: counter-screen for KCC2 modulators: effect in parental HEK293 cells; shares compounds with KCC2 mod; thallium flux FluoZin-2 fluorescence slope; thallium flux slope at 10 µM; 33% of 3,700 active;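 active means thallium flux slope above the same plate's solvent-control mean plus 3 SD in both duplicate wells; inconclusive means duplicate wells that disagreed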;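 further: run without ouabain in cells lacking the KCC2 cotransporter; slope of fluorescence scaled to its starting value between 10 and 20 s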
Numbers without * were called inactive; i = inactive; u = inconclusive; x = not tested or not shown.

SMILES	CHT allo act	KCC2 mod	Rad51 HR inh	CHT block	KCC2 secondary	KCC2 bumet counter	KCC2 sec2	HEK counter1	KCC2 ouabain	HEK293 Tl flux2
Cc1nn(-c2ccccc2)nc1C(=O)NNC(=O)c1cccc2ccccc12	i	69*	-2	i	0.024*	0.15*	0.037	0.075*	0.1*	0.024*
O=C(O)/C=C/c1cn(Cc2ccccc2)nc1-c1ccccc1	i	-3.2*	44*	i	0.0069	0.0044	u	0.0072	0.015*	0.0097
Clc1ccc(-c2nc(/C=N/N3CCOCC3)c3ccccn23)cc1	i	0.031	7	i	x	x	x	x	x	x
O=C(OC(C(=O)NC1CCCC1)c1cccnc1)C1=Cc2ccccc2OC1 (stereo not drawn)	i	-3.2*	-3	i	0.0084	u	0.033	0.0077	0.018	0.011
O=C(NCCS(=O)(=O)N1CCN(c2ccccc2)CC1)c1cccc(F)c1	i	x	x	i	x	x	x	x	x	x
CCc1ccc(OCCNC(=O)c2ccccc2SCc2ccccc2)cc1	i	x	x	i	0.0082	u	0.024*	0.0038	0.015*	0.011
Nn1c(SC/C=C/c2ccccc2)nnc1-c1ccncc1	i	-0.29	x	i	x	x	x	x	x	x
COc1ccc(Cn2nnnc2C(CC(C)C)N2CCN(c3ccccc3)CC2)cc1 (stereo not drawn)	i	x	9	i	0.0088	0.0041	0.033	0.0067	0.018	0.011
Cc1cccc(NC(=S)N/N=C/c2ccc3c(c2)OCO3)c1	i	10*	x	i	0.011	0.015*	0.034	0.028*	0.027*	u
Cc1cccc(OCCc2nnc(N)s2)c1C	i	-5.9*	-6	i	0.0066	0.0049	0.026*	0.0079	u	0.012
O=C(CN1C(=O)NC(Cc2ccccc2)C1=O)NC(=O)NC1CCCCC1 (stereo not drawn)	i	-4.6*	-9	i	0.018	0.004	u	0.008	0.015*	0.01
S=c1[nH]nc(COc2ccc(Cl)cc2)n1Cc1ccco1	i	10*	-11	i	0.0096	0.057*	0.029	0.012*	0.028*	u
Cc1cccc(-c2noc(CCCC(=O)Nc3cccnc3)n2)c1	i	-5.1*	x	i	0.0069	0.0045	0.031	0.0083	0.019	0.011
Cc1ccc(S(=O)(=O)Nc2nc(C)c(C)s2)cc1	i	x	x	i	x	x	x	x	x	x
O=C(NC(=S)N1CCCCC1)c1cccs1	i	0.56	7	i	x	x	x	x	x	x
Cc1ccc(CNc2nc(C)nc3sc4c(c23)CCC4)cc1	i	0.64	2	i	x	x	x	x	x	x
Cc1ccc(C2=NOC(C)(c3nnc(-c4ccc(Cl)cc4)o3)C2)cc1 (stereo not drawn)	i	0.72	-4	i	x	x	x	x	x	x
CNC(=S)N/N=C/c1c(C)cccc1Cl	i	4.4*	-3	i	0.0094	0.017*	0.028	0.0085*	u	0.0097
CCN(Cc1ccccc1)S(=O)(=O)c1cc(C(=O)NCC2CCCCC2)ccc1OC	i	0.11	-7	i	x	x	x	x	x	x
CCCC(=Nc1ccccc1OC)C1=C(O)CC(c2ccccc2)CC1=O (stereo not drawn)	i	-3.7	x	i	x	x	x	x	x	x
Cc1ccc(C(=O)NC(=S)NCc2ccco2)cc1	i	19*	3	i	0.014*	0.022*	0.035	0.027*	0.029*	0.016*
OCCC1CN(Cc2cccc3nonc23)CCN1C1CCCCC1 (stereo not drawn)	i	-0.0025	x	i	x	x	x	x	x	x
C=C(C)CNC(=S)NN=C1c2ccccc2-c2ccccc21	i	28*	-12	i	0.0068	0.075*	0.046*	0.026*	0.055*	0.027*
O=C1OCCC1Sc1nc2ccccc2n1Cc1ccccc1 (stereo not drawn)	i	-0.74	-5	i	x	x	x	x	x	x
Cc1cc(C(=O)NCC(=O)OCC(=O)Nc2ccc(OC(F)F)cc2)ccc1[N+](=O)[O-]	i	-1.2	1	i	x	x	x	x	x	x
SMILES	CHT allo act	KCC2 mod	Rad51 HR inh	CHT block	KCC2 secondary	KCC2 bumet counter	KCC2 sec2	HEK counter1	KCC2 ouabain	HEK293 Tl flux2
Cc1ccc(C(=O)NC(=S)NNS(=O)(=O)c2ccc(C)cc2)cc1	i	6.2*	11	i	0.017*	0.023*	0.035	0.0092*	0.024	0.012*
CCC(Sc1ncnc2sc(C)c(C)c12)C(=O)OC (stereo not drawn)	i	x	-2	i	0.026*	0.056*	0.046*	0.042*	0.044*	0.036*
COc1cc(/C=c2\s/c(=C\C(=O)C(C)(C)C)[nH]c2=O)cc(OC)c1OC	i	1.9	-24	i	x	x	x	x	x	x
Cc1ccc(SCC(=O)N2CCN(c3ccccn3)CC2)cc1	i	0.36	x	i	x	x	x	x	x	x
S=C(N=Nc1ccccc1)NNc1ccccc1	i	23*	1	i	0.008	0.018*	0.039*	0.019*	0.027*	0.024*
O=c1[nH]ncc(N/N=C/c2ccccc2)c1Cl	i	x	-1	i	0.0075	0.0056*	0.029	0.0079	0.017	0.0095
CCC1CCCCN1S(=O)(=O)c1ccc(C(=O)Nc2nnc(-c3ccccc3Cl)o2)cc1 (stereo not drawn)	i	19*	2	i	0.015*	0.071*	0.031	0.034*	0.042*	u
CCOc1cccc(-c2cc(-c3n[nH]c(=S)n3CC)c3ccccc3n2)c1	i	x	-4	i	0.0089	0.072*	0.031	0.015*	u	u
S=c1[nH]nc(-c2ccco2)n1/N=C/c1ccc(Cl)cc1	i	4.1*	-5	i	0.015*	0.15*	0.032	0.053*	0.074*	0.013*
Cc1cccc(-c2noc(CCCC(=O)Nc3ccc(C(N)=O)cc3)n2)c1	i	x	-4	i	x	x	x	x	x	x
COc1ccccc1C(=O)O/N=C(\c1ccccc1)c1ccncc1	i	-0.66	20	i	x	x	x	x	x	x
CCC(=O)Nc1cc(C(C)(C)C)ccc1C(C)=O	i	-0.75	19	i	x	x	x	x	x	x
